# Experimental data taken from ChEMBL document CHEMBL1123030, “N-(Aminoalkyl)imide antineoplastic agents. Synthesis and biological activity” (J Med Chem, 1985).
# Activity calls are given as the source filed them. The calls are words filed in the database; no cut-off is given here.
# How the values were obtained:
# [1] = system: P388; assay: Inhibitory activity in vivo against P388 leukemia cells in mice at a dose of 12.5 mg/kg upon intraperitoneal administration; assay type: functional, Mus musculus
# How it was run: (§1)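 Tumor source was ascites fluid implanted into BDF₁ mice. Tumor inoculation and drug dosing were both intraperitoneal, given once daily for 5 days (q1d × 5). Screening and data interpretation followed the general NCI protocol.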
# [2] = Cytotoxic activity against human colon adenocarcinoma in vitro; assay type: functional
# [3] = system: P388; assay: Inhibitory activity in vivo against P388 leukemia cells in mice at a dose of 50 mg/kg upon intraperitoneal administration; assay type: functional, Mus musculus; how it was run: as §1
# [4] = system: L1210; assay: Cytotoxic activity against L1210 leukemia in vitro.; assay type: functional, Mus musculus
# [5] = system: Mus musculus; assay: Compound was evaluated for inhibitory activity against B-16 melanoma in mice at a dose of 25 mg/kg upon intraperitoneal administration; assay type: functional
# [6] = system: Mus musculus; assay: Compound was evaluated for inhibitory activity against B-16 melanoma in mice at a dose of 12.5 mg/kg upon intraperitoneal administration; assay type: functional
# [7] = system: Mus musculus; assay: Compound was evaluated for inhibitory activity against B-16 melanoma in mice at a dose of 6.25 mg/kg upon intraperitoneal administration; assay type: functional
# [8] = system: P388; assay: Inhibitory activity in vivo against P388 leukemia cells in mice at a dose of 25 mg/kg upon intraperitoneal administration; assay type: functional, Mus musculus; how it was run: as §1
# [9] = species: Homo sapiens; assay: Compound was tested for cytotoxic activity against human colon adenocarcinoma in vitro; IA means inactive; assay type: functional
# [10] = system: Mus musculus; assay: Compound was evaluated for inhibitory activity in vivo against P388 leukemia cells in mice at a dose of 200 mg/kg upon intraperitoneal administration; assay type: functional; how it was run: as §1
# [11] = system: P388; assay: Inhibitory activity in vivo against P388 leukemia cells in mice at a dose of 100 mg/kg upon intraperitoneal administration; assay type: functional, Mus musculus; how it was run: as §1
# [12] = system: Mus musculus; assay: Compound was evaluated for inhibitory activity in vivo against P388 leukemia cells in mice at a dose of 6.25 mg/kg upon intraperitoneal administration; assay type: functional; how it was run: as §1
# [13] = system: Mus musculus; assay: Compound was evaluated for inhibitory activity in vivo against P388 leukemia cells in mice at a dose of 3.13 mg/kg upon intraperitoneal administration; assay type: functional; how it was run: as §1
# [14] = system: L1210; assay: Compound was tested for cytotoxic activity against L1210 leukemia in vitro.; IA means Inactive; assay type: functional, cell-based; conditions: Mus musculus
# [15] = system: Mus musculus; assay: Compound was evaluated for inhibitory activity in vivo against P388 leukemia cells in mice at a dose of 400 mg/kg upon intraperitoneal administration; assay type: functional; how it was run: as §1
# [16] = system: L1210; assay: Compound was tested for cytotoxic activity against L1210 leukemia in vitro; IA means inactive; assay type: functional, cell-based; conditions: Mus musculus
# [17] = species: Homo sapiens; assay: Compound was tested for cytotoxic activity against human colon adenocarcinoma in vitro; assay type: functional
# [18] = system: Mus musculus; assay: Compound was evaluated for inhibitory activity against B-16 melanoma in mice at a dose of 1.56 mg/kg upon intraperitoneal administration; assay type: functional
# [19] = system: Mus musculus; assay: Compound was evaluated for inhibitory activity against B-16 melanoma in mice at a dose of 3.13 mg/kg upon intraperitoneal administration; assay type: functional
# [20] = system: Mus musculus; assay: Compound was evaluated for inhibitory activity in vivo against P388 leukemia cells in mice at a dose of 1.50 mg/kg upon intraperitoneal administration; assay type: functional; conditions: dose 1.5 mg/kg; how it was run: as §1
# [21] = system: Mus musculus; assay: Compound was evaluated for inhibitory activity in vivo against P388 leukemia cells in mice at a dose of 1.56 mg/kg upon intraperitoneal administration; assay type: functional; how it was run: as §1
# [22] = system: Mus musculus; assay: Compound was evaluated for inhibitory activity in vivo against P388 leukemia cells in mice at a dose of 0.75 mg/kg upon intraperitoneal administration; assay type: functional; how it was run: as §1
# [23] = system: Mus musculus; assay: Compound was evaluated for inhibitory activity in vivo against P388 leukemia cells in mice at a dose of 3.12 mg/kg upon intraperitoneal administration; assay type: functional; how it was run: as §1
# [24] = system: Mus musculus; assay: Compound was evaluated for inhibitory activity in vivo against P388 leukemia cells in mice at a dose of 3.00 mg/kg upon intraperitoneal administration; assay type: functional; how it was run: as §1
# [25] = system: Mus musculus; assay: Compound was evaluated for inhibitory activity in vivo against P388 leukemia cells in mice at a dose of 120 mg/kg upon intraperitoneal administration; assay type: functional; how it was run: as §1
# [26] = system: Mus musculus; assay: Compound was evaluated for inhibitory activity in vivo against P388 leukemia cells in mice at a dose of 30 mg/kg upon intraperitoneal administration; assay type: functional; how it was run: as §1
# [27] = system: Mus musculus; assay: Compound was evaluated for inhibitory activity in vivo against P388 leukemia cells in mice at a dose of 240 mg/kg upon intraperitoneal administration; assay type: functional; how it was run: as §1
# [28] = system: Mus musculus; assay: Compound was evaluated for inhibitory activity in vivo against P388 leukemia cells in mice at a dose of 60 mg/kg upon intraperitoneal administration; assay type: functional; how it was run: as §1
# [29] = system: Mus musculus; assay: Compound was evaluated for inhibitory activity in vivo against P388 leukemia cells in mice at a dose of 16 mg/kg upon intraperitoneal administration; assay type: functional; how it was run: as §1
# [30] = system: Mus musculus; assay: Compound was evaluated for inhibitory activity in vivo against P388 leukemia cells in mice at a dose of 2 mg/kg upon intraperitoneal administration; assay type: functional; how it was run: as §1
# [31] = system: Mus musculus; assay: Compound was evaluated for inhibitory activity in vivo against P388 leukemia cells in mice at a dose of 8 mg/kg upon intraperitoneal administration; assay type: functional; how it was run: as §1
# [32] = system: Mus musculus; assay: Compound was evaluated for inhibitory activity in vivo against P388 leukemia cells in mice at a dose of 4 mg/kg upon intraperitoneal administration; assay type: functional; how it was run: as §1
# [33] = species: Homo sapiens; assay: Compound was tested for cytotoxic activity against human colon adenocarcinoma in vitro; IA means Inactive; assay type: functional
smiles,measurement,setting,value
Cl.O=C1c2cc([N+](=O)[O-])cc3cc([N+](=O)[O-])cc(c23)C(=O)N1CCN1CCCCC1,T/C,[1],138
same,Cytotoxic concentration,[2],539 nM
same,T/C,[3],247
same,Cytotoxic concentration,[4],287 nM
same,T/C,[5],156
same,T/C,[6],133
same,T/C,[7],114
same,T/C,[8],181
CN(C)CCN1C(=O)c2cccc3cc(O)cc(c23)C1=O,Cytotoxic concentration,[9],inactive
same,T/C,[10],142
same,Cytotoxic concentration,[4],1640 nM
same,T/C,[11],115
CCN(CC)CCN1C(=O)c2cccc3cc([N+](=O)[O-])cc(c23)C1=O.Cl,T/C,[1],120
same,Cytotoxic concentration,[4],1370 nM
same,T/C,[8],149
Cl.O=C1c2cccc3cc([N+](=O)[O-])cc(c23)C(=O)N1CCN1CCCC1,T/C,[1],163
same,T/C,[12],149
same,Cytotoxic concentration,[4],159 nM
same,T/C,[13],135
Cl.O=C1c2cccc3cc([N+](=O)[O-])cc(c23)C(=O)N1CCN1CCNCC1,T/C,[1],116
same,T/C,[3],136
same,Cytotoxic concentration,[4],1380 nM
same,T/C,[8],129
CN(C)CCN1C(=O)c2cccc3c(O)ccc(c23)C1=O.I,T/C,[10],112
same,Cytotoxic concentration,[14],inactive
same,T/C,[11],107
same,T/C,[15],120
COc1ccc2c3c(ccc(OC)c13)C(=O)N(CCN(C)C)C2=O,T/C,[10],123
same,T/C,[3],120
same,Cytotoxic concentration,[16],inactive
same,T/C,[11],118
same,T/C,[8],102
Cl.O=C1c2cccc3cc([N+](=O)[O-])cc(c23)C(=O)N1CCN1CCCCC1,T/C,[1],119
same,T/C,[3],176
same,Cytotoxic concentration,[4],590 nM
same,T/C,[8],137
O=C1c2cccc3cc([N+](=O)[O-])cc(c23)C(=O)N1CCNCCO,Cytotoxic concentration,[17],388 nM
same,T/C,[18],112
same,T/C,[19],142
same,T/C,[1],151
same,T/C,[12],137
same,T/C,[5],216
same,T/C,[6],219
same,T/C,[7],174
same,T/C,[8],163
CN(C)CCN1C(=O)c2ccc(Cl)c3c(Cl)ccc(c23)C1=O,Cytotoxic concentration,[4],699 nM
same,T/C,[8],107
CN(C)CCN1C(=O)c2cc([N+](=O)[O-])cc3cc([N+](=O)[O-])cc(c23)C1=O.Cl,Cytotoxic concentration,[2],41.3 nM
same,Cytotoxic concentration,[4],36.1 nM
same,T/C,[20],167
same,T/C,[21],155
same,T/C,[22],159
same,T/C,[23],167
same,T/C,[24],169
CCNCCN1C(=O)c2cccc3cc([N+](=O)[O-])cc(c23)C1=O.Cl,T/C,[1],129
same,T/C,[12],123
same,Cytotoxic concentration,[4],700 nM
same,T/C,[8],162
CN(C)CCN1C(=O)c2cc(O)cc3cc(O)cc(c23)C1=O,Cytotoxic concentration,[9],inactive
same,T/C,[1],122
same,T/C,[10],149
same,T/C,[3],142
same,Cytotoxic concentration,[4],3540 nM
same,T/C,[11],148
same,T/C,[8],130
same,T/C,[15],140
COc1ccc2c3c(cccc13)C(=O)N(CCN(C)C)C2=O,T/C,[10],133
same,T/C,[3],109
same,Cytotoxic concentration,[16],inactive
same,T/C,[11],117
CN(C)CCN1C(=O)c2ccc3c4c(ccc(c24)C1=O)C(=O)N(CCN(C)C)C3=O,T/C,[12],125
same,T/C,[23],116
Cl.O=C1c2cc([N+](=O)[O-])cc3cc([N+](=O)[O-])cc(c23)C(=O)N1CCN1CCOCC1,T/C,[1],112
same,Cytotoxic concentration,[2],722 nM
same,T/C,[3],147
same,Cytotoxic concentration,[4],1130 nM
same,T/C,[8],131
CNCCN1C(=O)c2cccc3cc([N+](=O)[O-])cc(c23)C1=O.Cl,T/C,[1],177
same,T/C,[12],139
same,Cytotoxic concentration,[4],266 nM
same,T/C,[23],129
O=C1c2cc([N+](=O)[O-])cc3cc([N+](=O)[O-])cc(c23)C(=O)N1CCNCCO.O=S(=O)(O)O,T/C,[25],123
same,T/C,[26],118
same,Cytotoxic concentration,[2],1250 nM
same,Cytotoxic concentration,[4],431 nM
same,T/C,[27],132
same,T/C,[28],123
CCN(CC)CCN1C(=O)c2cc([N+](=O)[O-])cc3cc([N+](=O)[O-])cc(c23)C1=O.Cl,T/C,[1],141
same,Cytotoxic concentration,[2],820 nM
same,T/C,[3],215
same,Cytotoxic concentration,[4],347 nM
same,T/C,[8],207
CN(C)CCN1C(=O)c2cccc3cc(N)cc(c23)C1=O [AMONAFIDE],T/C,[29],177
same,T/C,[30],135
same,T/C,[31],144
same,T/C,[32],142
CN(C)CCN1C(=O)c2cccc3c(Cl)ccc(c23)C1=O,T/C,[3],121
same,Cytotoxic concentration,[4],1010 nM
same,T/C,[11],120
same,T/C,[8],105
Cl.O=C1c2cccc3cc([N+](=O)[O-])cc(c23)C(=O)N1CCN1CCOCC1,T/C,[3],105
same,Cytotoxic concentration,[16],inactive
same,T/C,[11],183
CN(C)CCCN1C(=O)c2cc([N+](=O)[O-])cc3cc([N+](=O)[O-])cc(c23)C1=O.Cl,T/C,[1],113
same,Cytotoxic concentration,[2],1180 nM
same,T/C,[3],154
same,Cytotoxic concentration,[4],1420 nM
same,T/C,[8],129
CN(C)CCN1C(=O)c2cccc3cccc(c23)C1=O,T/C,[3],130
same,Cytotoxic concentration,[4],2050 nM
same,T/C,[11],166
same,T/C,[8],116
Cl.O=C1c2cccc3cccc(c23)C(=O)N1CCNCCO,T/C,[3],120
same,Cytotoxic concentration,[4],2050 nM
same,T/C,[8],102
O=C1OCCN1CCN1C(=O)c2cc([N+](=O)[O-])cc3cc([N+](=O)[O-])cc(c23)C1=O,T/C,[25],119
same,Cytotoxic concentration,[4],2020 nM
same,Cytotoxic concentration,[33],inactive
same,T/C,[28],109
CN(C)CCN1C(=O)c2cccc3cc([N+](=O)[O-])cc(c23)C1=O.Cl,Cytotoxic concentration,[17],106 nM
same,T/C,[12],164
same,Cytotoxic concentration,[4],151 nM
same,T/C,[21],121
same,T/C,[23],138
